Source: publication PMC3983694 (Journal of the American Chemical Society, 2013)
Several values for one entry are separate records, joined by “and”; a condition that tells them apart may be missing. Equal values may be shown once. Read-outs that look alike come from different tables or passages of the source. Marks after values point to notes of the source that are not given here.

Columns and labels:
[1] = cited from earlier work
[2] = Aqueous solubility of neutral ligand; assay type: physicochemical
[3] = Cu; assay type: binding; settings: for pCu = −log [Cu(I)aq]: 10 μM ligand and 1 μM Cu(I), pH 7.0, I = 0.1; for logβ2’ (apparent, 2:1 Cu(I) complex): pH 7.0 (0.1 M KClO4); for logβ2 of the 2:1 Cu(I) complex: recommended cumulative average, aqueous solution 25°C
[4] = Protonation constants by potentiometric or spectrophotometric titration; assay type: physicochemical; settings: aqueous solution, 25°C, 0.1 M KCl; concentration constants based on p[H]
Method in brief: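 The glass electrode was calibrated by titrating 5 mM HCl in 0.1 M KCl with standardized 0.1 M KOH (25°C, Gran's method); constants are on p[H], not activity. Ligand (1 or 5 mM, 0.1 M KCl, 25°C; basic sites pre-protonated with ≥1 equiv HCl where needed) was titrated stepwise with 0.1 M KOH and fitted by non-linear least squares. Values are from three independent titrations as standard deviation of the mean. Adding 0.11 gives mixed-mode constants.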

[5] = cited from earlier work; remark: listed apart in the source
[6] = Cyclic voltammetry of the ligand-bound Cu; assay type: physicochemical; settings: pH 5.0, 10 mM PIPBS, 0.1 M KClO4, Cu(II/I) complex
Method in brief: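 Cyclic voltammetry was run under argon in 10 mM PIPBS pH 5 with 0.1 M KClO4 electrolyte. Half-wave potentials were referenced to ferrocenium (0.40 vs. SHE) or ferroin.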

[7] = 1:1 Cu(II) complex, Damu et al.; cited from earlier work
[8] = Cu; assay type: binding; settings: 1:1 Cu(II) complex, aqueous solution, 25°C, I = 0.1
[9] = spectrophotometric competition titration with MCL-1

For `O=C(O)c1cc(-c2cc(C(=O)O)c3ccccc3n2)nc2ccccc12` [BCA, 2,2′-bicinchoninic acid], the protonation constant ([1]; 0.2 M ionic strength) is listed as 3.74±0.04, the “solubility in aqueous solution” value [2] is listed as “not soluble at millimolar concentrations” and the “pCu = −log [Cu(I)aq]” value [3] is listed as 13.5. For the same compound, the “logβ2 Cu(I)” value ([3]; competition titration with PEMEA) was 17.63±0.05, the “logβ2’ (apparent, 2:1 Cu(I) complex)” value [3] was 17.7 ^e and the “logβ2 of the 2:1 Cu(I) complex” value [3] was 17.66(3) ^d. For the same compound, the “logβ2 Cu(I)” value [3, 9] was 17.67±0.03 and the logKH1 [4] was 3.80(2).
In the case of `Cc1cc(-c2ccc(S(=O)(=O)O)cc2)c2ccc3c(-c4ccc(S(=O)(=O)O)cc4)cc(C)nc3c2n1` [BCS, bathocuproine disulfonate], the “logβ2 Cu(I)” value ([5]; previously reported) is given as 19.9, the protonation constant ([1]; previously reported) is given as 5.7 and the “pCu = −log [Cu(I)aq]” value [3] is given as 16.6. The “logβ2 Cu(I)” value ([3]; from half-wave potential and Cu(II) logβ2 via Equation (1)) was 20.81±0.08, the “logβ2’ (apparent, 2:1 Cu(I) complex)” value [3] was 20.8 ^e and the “logβ2 of the 2:1 Cu(I) complex” value [3] was 20.81(2) ^d. The “logβ2 Cu(I)” value [3, 9] was 20.80±0.03, the logKH1 [4] was 5.70(2) and the “E^f vs. SHE (half-wave potential)” value [6] was 0.626 V and 0.626(1) V.
For `OCCN(CCO)Cc1ccccn1` [DHEAMP, N,N-bis(2-hydroxyethyl)-N-(2-pyridylmethyl)amine], the “logKCu(II)L” value [7] is listed as 9.2±0.1, the protonation constant ([1]; lit.) is listed as 6.92±0.01 and the “log KCu(II)L” value [8] is listed as 9.21±0.02.
In the case of `CCSCCN(CCSCC)CCSCC` [TEMEA], the protonation constant ([1]; aqueous solution) is listed as 8.32 and the protonation constant ([1]; extrapolated from data acquired in 80% water-methanol) is listed as 7.1.
In the case of `CSCCN(CCSC)CCSC` [TMMEA, tris(2-methylthioethyl)amine], the protonation constant ([1]; aqueous solution) is given as 8.36.
In the case of `C1CSCCCSCCCSCCCSC1` [[16]aneS4], the “logKCu(I)L” value [5] is given as 12.0.
For `CC#N` [acetonitrile], the “logβ1 Cu(I)” value ([5]; kinetic method) is given as 2.63, the “logβ2 Cu(I)” value ([5]; kinetic method) is given as 4.02 and the “logβ3 Cu(I)” value ([5]; kinetic method) is given as 4.29.
